Measurements as given in PMC12059896 (ACS Omega, 2025).

Columns and labels:
LNCaP cells = assay: XTT cytotoxicity assay in LNCaP cells; assay type: cell-based; settings: 24 h and 72 h, n = 4 (Figures 6, 7)
How it was run: (§1)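 Cells kept in RPMI with 10% FBS and 1% penicillin–streptomycin at 37 °C, 5% CO2. Seeded at 6 × 10^3 (LNCaP) or 3 × 10^3 (PC-3) per well, attached 24 h, then exposed to free drugs or leucine-coupled drugs. At 24 and 72 h, XTT added for 3 h at 37 °C; absorbance read at 450 nm. Controls: 0.05% DMSO and medium alone. Mean ± SD, n = 4.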

PC-3 cells [1] = assay: XTT cytotoxicity assay in PC-3 cells; assay type: cell-based; settings: 24 h and 72 h, n = 4 (Figures 6, 7)
How it was run: as §1

PC-3 cells [2] = settings: PC-3 cells do not express PSA; ref 10 (Bakthavatsalam et al. 2020); cited from earlier work
[3] = cited from earlier work

COC1C(=O)C2(C)C(OC)CC3OCC3(OC(C)=O)C2C(OC(=O)c2ccccc2)C2(O)CC(OC(=O)C(OC(=O)C(N)CC(C)C)C(NC(=O)OC(C)(C)C)c3ccccc3)C(C)=C1C2(C)C [L-cabazitaxel, NH2-Leu-Cabazitaxel]
cytotoxicity of drug compared with its leucine conjugate, LNCaP (LNCaP cells): comparable cytotoxicity
cytotoxicity of drug compared with its leucine conjugate, PC-3 (PC-3 cells [1]): comparable cytotoxicity

Ac-HSSKLQL-PAB-dithiocarbamate
cytotoxicity in PC-3 cells (PC-3 cells [2]): demonstrated cytotoxicity in PC-3 cells

CCc1c2c(nc3ccc(O)cc13)-c1cc3c(c(=O)n1C2)COC(=O)C3(CC)OC(=O)C(N)CC(C)C (stereo not shown) [L–SN–38, NH2-Leu–SN–38]
cytotoxicity of drug compared with its leucine conjugate, LNCaP (LNCaP cells): comparable cytotoxicity
cytotoxicity of drug compared with its leucine conjugate, PC-3 (PC-3 cells [1]): comparable cytotoxicity

CCc1c2c(nc3ccc(O)cc13)-c1cc3c(c(=O)n1C2)COC(=O)[C@]3(O)CC [SN-38, 7-Ethyl-10-hydroxycamptothecin]
cytotoxicity of drug compared with its leucine conjugate, LNCaP (LNCaP cells): comparable cytotoxicity
potency relative to CPT-11 in inducing antitumor activity [3]: 100- to 1000 fold
cytotoxicity of drug compared with its leucine conjugate, PC-3 (PC-3 cells [1]): comparable cytotoxicity

CO[C@H]1C(=O)[C@]2(C)[C@@H](OC)C[C@H]3OC[C@@]3(OC(C)=O)[C@H]2[C@H](OC(=O)c2ccccc2)[C@]2(O)C[C@H](OC(=O)[C@H](O)[C@@H](NC(=O)OC(C)(C)C)c3ccccc3)C(C)=C1C2(C)C [cabazitaxel]
cytotoxicity of drug compared with its leucine conjugate, LNCaP (LNCaP cells): comparable cytotoxicity
cytotoxicity of drug compared with its leucine conjugate, PC-3 (PC-3 cells [1]): comparable cytotoxicity
